In brackets after ≈: the same amount, converted by molar mass. Activity calls are given as the source filed them. The calls are words filed in the database; no cut-off is given here. Starred links: 1 amine or outer side, 2 acyl side, 3 side chain; linkers in the order of their positions; H or OH if unused. Positions of bridges follow the written chain, without caps; N, C: chain ends. Non-standard residues stand in square brackets, D forms with d. Residues, ends and D or L forms follow the SMILES beside them. *: point of attachment. Orn(4R-OH,5R-OH) = O=C([C@H](C[C@@H](O)[C@@H](O)N[*:3])N[*:1])[*:2]; hTyr(3S-OH,4S-OH) = N[C@H](C(=O)O)[C@H](O)[C@@H](O)c1ccc(O)cc1; Pro(3S-OH,4S-Me) = C[C@H]1CN[C@H](C(=O)O)[C@H]1O; Palmitoyl = CCCCCCCCCCCCCCCC(=O)*; Hyp = O=C(O)[C@@H]1C[C@@H](O)CN1
Key:
Candida albicans [1] = test: Antifungal activity against Candida albicans ATCC 10231 assessed as increase in intracellular potassium release after 30 mins; type: functional, organism-based
Procedure, shortened: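 Efflux of K+ from C. albicans cells was monitored continuously with a potassium-selective electrode. Release was expressed relative to a positive control, and EK50 was taken as the concentration releasing 50% of intracellular potassium.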

Staphylococcus aureus [2] = test: Antibacterial activity against Staphylococcus aureus ATCC 25923 after 18 to 24 hrs by serial broth microdilution susceptibility test; type: functional
Procedure, shortened: (§1)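 MIC determined by serial microdilution in microplates. Candida inocula were prepared in L-glutamine-deficient RPMI-1640 medium.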

[3] = (§2) Inhibition of beta (1,3) glucan synthase in Candida albicans cell membrane using UDP-Glc as substrate assessed as aniline blue-glucan complex formation by microtiter-based fluorescence method
Procedure, shortened: (§3)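 β(1,3)-glucan synthase in the membrane fraction of C. albicans was assayed by a microtiter-based fluorescence method across a concentration range. Values are means of three independent experiments (SD); IC50 was determined.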

[4] = tested on: Klebsiella pneumoniae subsp. pneumoniae; test: Antibacterial activity against Klebsiella pneumoniae subsp. pneumoniae ATCC 13882 after 18 to 24 hrs by serial broth microdilution susceptibility test; type: functional; procedure, shortened: as §1
Pseudomonas aeruginosa = test: Antibacterial activity against Pseudomonas aeruginosa ATCC 27853 after 18 to 24 hrs by serial broth microdilution susceptibility test; type: functional; procedure, shortened: as §1
Candida albicans [5] = test: Antifungal activity against Candida albicans ATCC 90028 after 24 to 48 hrs by serial broth microdilution susceptibility test; type: functional; procedure, shortened: as §1
Escherichia coli [6] = test: Antibacterial activity against Escherichia coli ATCC BAA-198 after 18 to 24 hrs by serial broth microdilution susceptibility test; type: functional; procedure, shortened: as §1
Candida parapsilosis = test: Antifungal activity against Candida parapsilosis ATCC 22019 after 24 to 48 hrs by serial broth microdilution susceptibility test; type: functional; conditions: Lodderomyces parapsilosis; procedure, shortened: as §1
[7] = Toxicity in human erythrocytes assessed as hemolysis at 100 uM after 30 mins by spectrophotometry; type: cell-based, Erythrocyte; conditions: read-out: Activity
Procedure, shortened: (§4)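 Human erythrocytes suspended in PBS were exposed to lipopeptides at 0.001–0.4 mmol/l and hemolysis was measured.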

Staphylococcus aureus [8] = test: Antibacterial activity against Staphylococcus aureus ATCC 43300 after 18 to 24 hrs by serial broth microdilution susceptibility test; type: functional; procedure, shortened: as §1
Acinetobacter baumannii = test: Antibacterial activity against Acinetobacter baumannii ATCC 19606 after 18 to 24 hrs by serial broth microdilution susceptibility test; type: functional; conditions: ATCC 19606 = CIP 70.34 = JCM 6841; procedure, shortened: as §1
Escherichia coli [9] = test: Antibacterial activity against Escherichia coli ATCC 25922 after 18 to 24 hrs by serial broth microdilution susceptibility test; type: functional; procedure, shortened: as §1
[10] = tested on: Bordetella bronchiseptica; test: Antibacterial activity against Bordetella bronchiseptica ATCC 4617 after 18 to 24 hrs by serial broth microdilution susceptibility test; type: functional; procedure, shortened: as §1
Pichia kudriavzevii = test: Antifungal activity against Candida krusei ATCC 6258 after 24 to 48 hrs by serial broth microdilution susceptibility test; type: functional; procedure, shortened: as §1
Candida albicans [11] = test: Antifungal activity against Candida albicans ATCC 10231 assessed as morphological changes at < 60 uM after 6 hrs by calcofluor white and aniline blue staining-based fluorescence microscopy; type: functional, organism-based
Procedure, shortened: (§5)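 C. albicans ATCC 10231 yeast cells were incubated with compound for 6 h, at up to 2×MIC. Chitin was stained with Calcofluor White and glucan with Aniline Blue, then cells were examined by fluorescence microscopy against untreated controls.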

Candida albicans [12] = test: Antifungal activity against Candida albicans ATCC 10231 assessed as pseudohyphae formation at 120 uM after 6 hrs by calcofluor white and aniline blue staining-based fluorescence microscopy; type: functional, organism-based; procedure, shortened: as §5
Candida albicans [13] = test: as §2; procedure, shortened: as §3
Candida albicans [14] = test: Inhibition of beta (1,3) glucan synthase in Candida albicans cell membrane using UDP-Glc as substrate assessed as aniline blue-glucan complex formation at 187 uM by microtiter-based fluorescence method; procedure, shortened: as §3
[15] = Toxicity in human erythrocytes assessed as hemolysis at 300 uM after 30 mins by spectrophotometry; type: cell-based, Erythrocyte; conditions: read-out: Activity; procedure, shortened: as §4
[16] = Toxicity in human erythrocytes assessed as hemolysis at 50 uM after 30 mins by spectrophotometry; type: cell-based, Erythrocyte; conditions: read-out: Activity; procedure, shortened: as §4

Row | MIC (Staphylococcus aureus [2]) [µM] | MIC [4] [µM] | MIC (Pseudomonas aeruginosa) [µM] | MIC (Candida albicans [5]) [µM] | MIC (Escherichia coli [6]) [µM] | MIC (Candida parapsilosis) [µM] | MIC (Staphylococcus aureus [8]) [µM] | MIC (Acinetobacter baumannii) [µM] | MIC (Escherichia coli [9]) [µM] | MIC [10] [µM] | MIC (Pichia kudriavzevii) [µM] | Compound | other results
1 | 16 (≈ 16 µg/mL) | 128 (≈ 128 µg/mL) | 32 (≈ 31.9 µg/mL) | 32 (≈ 31.9 µg/mL) | 32 (≈ 31.9 µg/mL) | 16 (≈ 16 µg/mL) | 16 (≈ 16 µg/mL) | > 256 | 32 (≈ 31.9 µg/mL) | 8 (≈ 7.98 µg/mL) | 16 (≈ 16 µg/mL) | CCCCCCCCNC(=O)[C@H](Cc1ccccc1)NC(=O)[C@H](CCCCNC(=O)[C@H](CCCCN)NC(=O)OCc1ccccc1Cl)NC(=O)[C@H](CCCCN)NC(=O)OCc1ccccc1Cl | hemolysis at 0.5 h, 100 µM [7]: 10%
2 | – | – | – | 0.5 (≈ 0.518 µg/mL) | – | – | – | – | – | – | – | CCCCCCCCCCCCCCCC(=O)N[C@H]1C[C@@H](O)[C@@H](O)NC(=O)[C@@H]2[C@@H](O)[C@@H](C)CN2C(=O)[C@H]([C@@H](C)O)NC(=O)[C@H]([C@H](O)[C@@H](O)c2ccc(O)cc2)NC(=O)[C@@H]2C[C@@H](O)CN2C(=O)[C@H]([C@@H](C)O)NC1=O [ACULEACIN A] (Palmitoyl-[Orn(4R-OH,5R-OH)]T[Hyp][hTyr(3S-OH,4S-OH)]T[Pro(3S-OH,4S-Me)]; lactam 1-C) | IC50 [3]: 12 µM
3 | 30 (≈ 29.9 µg/mL) | 119 (≈ 119 µg/mL) | 120 (≈ 120 µg/mL) | 60 (≈ 59.9 µg/mL) | 8 (≈ 7.98 µg/mL) | 15 (≈ 15 µg/mL) | 8 (≈ 7.98 µg/mL) | 60 (≈ 59.9 µg/mL) | 8 (≈ 7.98 µg/mL) | 7 (≈ 6.99 µg/mL) | 15 (≈ 15 µg/mL) | CCCCCCCCNC(=O)[C@H](Cc1ccccc1)NC(=O)[C@H](CCCCNC(=O)[C@@H](N)CCCCNC(=O)OCc1ccccc1Cl)NC(=O)[C@@H](N)CCCCNC(=O)OCc1ccccc1Cl | Activity (Candida albicans [11]): inactive; Activity (Candida albicans [12]): Active; inhibition (Candida albicans [13]): Dose-dependent effect; inhibition (Candida albicans [14]): 43%; hemolysis at 0.5 h, 100 µM [7]: 1%; Activity (Candida albicans [1]): Dose-dependent effect; EC50 (Candida albicans [1]; Candida albicans, ATCC 10231, 0.5 h): 17 µM; hemolysis at 0.5 h, 300 µM [15]: 10%
4 | 32 (≈ 29.7 µg/mL) | 128 (≈ 119 µg/mL) | 32 (≈ 29.7 µg/mL) | 32 (≈ 29.7 µg/mL) | 8 (≈ 7.43 µg/mL) | 16 (≈ 14.9 µg/mL) | 16 (≈ 14.9 µg/mL) | 128 (≈ 119 µg/mL) | 30 (≈ 27.9 µg/mL) | 8 (≈ 7.43 µg/mL) | 16 (≈ 14.9 µg/mL) | CCCCCCCCNC(=O)[C@H](Cc1ccccc1)NC(=O)[C@H](CCCCNC(=O)[C@H](CCCCN)NC(=O)OCc1ccccc1)NC(=O)[C@H](CCCCN)NC(=O)OCc1ccccc1 | hemolysis at 0.5 h, 50 µM [16]: 10%

More lines, now with the values behind:

Row | Compound | MIC (Staphylococcus aureus [2]) [µM] | MIC [4] [µM] | MIC (Pseudomonas aeruginosa) [µM] | MIC (Candida albicans [5]) [µM] | MIC (Escherichia coli [6]) [µM] | MIC (Candida parapsilosis) [µM] | MIC (Staphylococcus aureus [8]) [µM] | MIC (Acinetobacter baumannii) [µM] | MIC (Escherichia coli [9]) [µM] | MIC [10] [µM] | MIC (Pichia kudriavzevii) [µM] | other results
5 | NYSTATIN | – | – | – | – | – | – | – | – | – | – | – | EC50 (Candida albicans [1]): 2.4 µM
6 | CC1(C)S[C@@H]2[C@H](NC(=O)Cc3ccccc3)C(=O)N2[C@H]1C(=O)O [PENICILLIN G] | 6.6 (≈ 2.21 µg/mL) | – | – | – | – | – | – | – | – | – | – | –
7 | O=C/C=C/c1ccccc1 [CINNAMALDEHYDE] | – | – | – | – | – | – | – | – | – | – | – | IC50 [3]: 1150 µM

Source: ChEMBL document CHEMBL1949532, “Novel dendrimeric lipopeptides with antifungal activity” (Bioorg Med Chem Lett, 2012)
